From PubChem
Compounds with a hit are over-represented: about 5.7% of the library has one in this group of screens.
Beta cell apopt: inhibitors of cytokine-induced beta cell apoptosis, primary screen, luminescence; INS-1E cytokine-induced death, ATP luminescence, 48 h; percent of positive-control rescue, neutral wells zero; protection from apoptosis, % (test concentration not listed); 300,000 tested, 0.8% active; AID 435005, 2010;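 active = Every replicate reaches about 75%, or at least half do and their mean reaches it too, limit read from the data; inconclusive = At least half of replicates reach the limit but their mean does not; inactive = Under half of replicates reach the limit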;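 note: 0% = cytokine-treated negative control wells and 100% = positive control rescue; higher means more ATP so stronger rescue from cytokine killing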
Calb FLC: C. albicans growth inhibition with fluconazole, primary screen, CaCi-2 strain, Alamar Blue fluorescence | AID 1979, 2009 | C. albicans CaCi-2 (fluconazole-resistant clinical isolate) + fluconazole, 48 h | growth inhibition, % (no concentration beside the values) | 300,000 tested, 0.57% active;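 active = growth inhibition above about 58% in most replicates, limit read from the data, passing the limit was not always enough; inconclusive = exactly half the replicates above a set limit; inactive = most replicates below a set limit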;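 note: all wells also contain fluconazole at 8 µg/ml as a sub-toxic cotreatment; 0% = median of DMSO wells and 100% = median of geldanamycin control wells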
CSC inhib: cancer stem cell viability inhibitors, primary screen, luminescence. cancer stem cell-like cells viability. inhibition, % at 7.5 µM. AID 2717, 2010. 300,000 tested, 1.1% active; in the data active = inhibition above about 75%; inconclusive = no clear call, values can overlap the other calls; tested in HMLE shEcad cells
SKKanGAS inh: S. pyogenes SKKanGAS growth inhibitors in kanamycin, primary screen, streptokinase expression inhibitor project, SKKanGAS strain, BacTiter-Glo luminescence; 6 h; inhibition, % at 7.5 µM; 300,000 tested, 1.3% active;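 active = mean replicate score, as percent of positive control median, at least 50; inconclusive = mean below 50 but one replicate at or above 50; inactive = mean and every replicate below 50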;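 note: strain carries kanamycin resistance gene driven by streptokinase promoter and grows in 40 µg/ml kanamycin; loss of luminescence reflects streptokinase promoter inhibition or plain growth inhibition; 0% = median of DMSO wells and 100% = positive control at its reference dose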
Mdm2 MdmX PPI: inhibitors of human Mdm2-MdmX association, primary screen, cell-based, luminescence, split luciferase, SaOS-2, uHTS | 330,000 tested, 3% active | Protein Mdm4 (Homo sapiens) + E3 ubiquitin-protein ligase Mdm2 (Homo sapiens), … | inhibition, % at 8 µM | AID 485346, 2010 | SaOS-2 split-luciferase Mdm2/MdmX complementation;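 active = inhibition of at least 50% at 8 µM in the primary screen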
Target sequence (O15151 whole entry, looked up): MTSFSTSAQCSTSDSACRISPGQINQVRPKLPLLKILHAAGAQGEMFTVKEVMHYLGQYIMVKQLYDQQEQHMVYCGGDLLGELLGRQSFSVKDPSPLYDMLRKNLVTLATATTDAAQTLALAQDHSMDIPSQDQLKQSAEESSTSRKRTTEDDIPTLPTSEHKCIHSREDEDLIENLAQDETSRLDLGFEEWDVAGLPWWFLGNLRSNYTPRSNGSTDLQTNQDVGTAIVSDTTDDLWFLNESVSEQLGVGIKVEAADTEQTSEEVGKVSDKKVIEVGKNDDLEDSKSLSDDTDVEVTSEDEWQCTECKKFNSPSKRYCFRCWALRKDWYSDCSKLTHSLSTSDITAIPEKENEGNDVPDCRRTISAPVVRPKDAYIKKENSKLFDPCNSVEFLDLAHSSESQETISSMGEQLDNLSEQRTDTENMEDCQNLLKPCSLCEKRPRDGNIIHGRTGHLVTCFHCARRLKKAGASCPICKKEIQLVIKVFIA
Target sequence (Q00987 whole entry, looked up): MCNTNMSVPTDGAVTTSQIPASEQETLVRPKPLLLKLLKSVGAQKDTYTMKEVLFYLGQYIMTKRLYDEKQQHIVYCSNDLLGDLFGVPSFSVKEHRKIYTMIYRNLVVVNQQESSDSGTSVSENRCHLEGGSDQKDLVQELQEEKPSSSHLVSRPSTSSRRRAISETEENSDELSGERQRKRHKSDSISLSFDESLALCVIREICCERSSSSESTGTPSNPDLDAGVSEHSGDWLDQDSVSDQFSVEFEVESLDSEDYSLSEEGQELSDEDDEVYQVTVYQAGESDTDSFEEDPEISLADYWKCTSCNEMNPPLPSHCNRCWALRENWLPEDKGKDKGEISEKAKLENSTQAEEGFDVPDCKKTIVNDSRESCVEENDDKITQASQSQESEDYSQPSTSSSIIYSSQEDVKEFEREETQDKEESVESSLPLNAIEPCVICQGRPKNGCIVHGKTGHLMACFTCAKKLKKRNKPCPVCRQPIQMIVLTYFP
T cruzi inh: inhibitors of intracellular T. cruzi growth, primary screen, luminescence, NIH3T3 host cells. T. cruzi beta-gal in NIH3T3, 90 h. inhibition, % (concentration not given with the values). 300,000 tested, 1.4% active. AID 1885, 2009;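 active = mean inhibition across valid replicates above about 55%, limit read from the data; inconclusive = mean below that limit but half or more replicates reach it; inactive = mean below it, under half of replicates reach it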;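 note: signal also drops with host cell toxicity which is not excluded here; 0% = plate median of DMSO wells and 100% = zero luminescence signal; higher percent means less beta-gal luminescence so fewer parasites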
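Test system: β-gal T. cruzi (Tulahuen C4) inside NIH/3T3 cells / Quantity: 5,000 cells/well / Measured by: luminescence from GalScreen with 0.05% NP40, read after 60 min / Medium: DMEM plus 2% FBS / Measure: parasite load inhibition, % / Reagent: Tulahuen C4 trypomastigotes, 5000/well / Schedule: co-culture of at least 90 h after 3 h attachment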
Mdm2-MdmX conf: Mdm2-MdmX complex disruptors, retested hits, confirmation, luminescence, single concentration; shares compounds with Mdm2 MdmX PPI; Mdm2-MdmX binding, luminescent assay; inhibition, % at 8 µM; 10,000 tested, 55% active; AID 489028, 2010; in the data active = inhibition above about 40%
Full FLuc ctr: full-length luciferase signal inhibition, confirmation, counter-screen for Mdm2/MdmX interaction inhibitor project, cell-based, single concentration, SaOS-2. shares compounds with Mdm2 MdmX PPI. SaOS-2 full-length luciferase counterscreen, luminescence. inhibition, % at 8 µM. 6,200 tested, 77% active;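 active = mean inhibition at 8 µM reaching about 37%, which flags the compound as non-specific, limit read from the data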;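 note: p53-null SaOS-2 cells with luciferase driven by a doxycycline-inducible promoter; compound on cells about two nights before reading with doxycycline added after day one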
* = called active by the depositor; ? = inconclusive; . = not tested or not shown.

SMILES	Beta cell apopt	Calb FLC	CSC inhib	SKKanGAS inh	Mdm2 MdmX PPI	T cruzi inh	Mdm2-MdmX conf	Full FLuc ctr
CCN(CCNCC(O)COc1ccccc1C(C)C)c1cccc(C)c1 (stereo not drawn)	29	11	100*	15	68*	28	41*	75*
CC(=O)NNC(=S)NC(=O)c1cccc([N+](=O)[O-])c1	.	18	1	1	21	-28	.	.
COc1ccc(/C=N/NC(=O)c2ccccc2O)cc1Cn1cc([N+](=O)[O-])cn1	-1	-2	7	-1	-9	6	.	.
CCn1c(C)cc(C(=O)CN2C(=O)c3ccccc3S2(=O)=O)c1C	-6	.	-11	.	88*	.	81*	23
CCOc1ccc(-n2cc(C(=O)NC(C)C)c3cc(OC)c(OC)cc3c2=O)cc1	-3	-16	-1	0	11	1	.	.
Cc1csc(NC(=O)C(C)Oc2ccc(Br)cc2)n1 (stereo not drawn)	.	1	5	3	24	17	.	.
O=C(ONC1=NCCCCC1)c1c(F)cccc1F	-5	-6	7	-6	65*	-1	27	.
COc1cccc(CNC(=O)CCCn2nc(C)n3c(cc4sccc43)c2=O)c1	2	-3	-9	-8	13	-8	.	.
Cc1cc(NCCCn2ccnc2)n2nc(C)c(-c3ccccc3)c2n1	11	26	-4	-6	-26	28	.	.
Cc1cc(C(F)(F)F)n(-c2nc(C(=O)NNS(=O)(=O)c3ccccc3[N+](=O)[O-])cs2)n1	-3	6	-12	17	24	8	.	.
COc1ccc([C@H]2CC(=O)C=C(c3ccc(OC)cc3OC)C2)cc1	7	.	71	.	51*	.	34	98*
O=C(OCc1nc2ccsc2c(=O)[nH]1)c1cccc(S(=O)(=O)N2CCOCC2)c1	.	-4	1	-6	-11	-1	.	.
Cc1cccc(/C=C/C(=O)c2ccc(NC3=NCCCS3)cc2)c1	9	.	43	.	86*	55*	58*	57*
COc1cc(Nc2ncnc(N)n2)cc(OC)c1	0	1	-8	-3	4	-19	.	.
O=C1C=C(Nc2ccccc2C(=O)O)c2ccccc2C1=O	8	41	52	3	-14	6	.	.
Nc1ccccc1SCC(=O)Nc1ccc2c(c1)OCCO2	3	-3	-1	4	-32	-5	.	.
COc1ccc(CNC[C@H]2O[C@@H](n3cnc4c(N)ncnc43)[C@H](O)[C@@H]2O)cc1OC	-2	.	-13	.	5	.	.	.
COc1ccc(OC)c(/C=C2\SC(=S)N(Cc3cccnc3)C2=O)c1	32	30	52	18	73*	-12	44*	49*
CC(=O)N(C(C)=O)c1ncc2c([nH]c3ccccc32)c1C#N	-17	-11	1	-7	82*	6	86*	33
COc1cc(/C=N/Nc2ccc(Cl)c(C(=O)O)c2)ccc1OC(=O)c1ccccc1F	2	-3	5	21	5	-4	.	.
CCOc1ccc(Cc2nnc(SCC(=O)Nc3ccc(OC)cc3)n(N)c2=O)cc1	-2	0	.	-5	-15	-5	.	.
COC(=O)c1cc(=O)n(Cc2ccc(OC)c(OC)c2)c(=Nc2ccc(F)cc2)s1	-15	10	97*	8	76*	47	33	98*
O=C(C[C@H]1C/C=C\CC[C@H](Cc2ccc(F)cc2)C(=O)O[C@H](c2ccccc2)CNC1=O)N[C@H](CO)Cc1ccccc1	1	.	-7	.	42	.	.	.
CCCCNC(=O)CSc1nc2cc(OC)c(OC)cc2c(=O)n1Cc1ccc(OC)cc1	-9	3	-2	8	24	2	.	.
C/C(N)=C(/C#N)C(=O)COc1ncnc2ccccc12	1	13	-16	-6	-38	4	.	.
SMILES	Beta cell apopt	Calb FLC	CSC inhib	SKKanGAS inh	Mdm2 MdmX PPI	T cruzi inh	Mdm2-MdmX conf	Full FLuc ctr
O=C(CN1C(=O)c2cccc3cccc(c23)C1=O)N1CCN(c2ccccn2)CC1	-1	2	-7	-4	50*	-14	-5	.
COc1ccc(NC(=O)c2cc3c(CO)cnc(C)c3oc2=Nc2cccc(F)c2)c(OC)c1	7	3	17	9	72*	3	74*	28
Cc1cccc(/N=C/c2c(O)n(Cc3ccc4c(c3)OCO4)c(=O)c3ccccc23)n1	-1	-8	12	3	53*	4	27	.
COc1ccccc1N1CCN(C(=O)c2ccc3nc(-c4ccco4)c(-c4ccco4)nc3c2)CC1	7	-2	-4	26	54*	23	24	.
CCC(C)Sc1ccc(-c2nc3cc(C)ccn3c2NC2CCCCC2)cc1 (stereo not drawn)	.	.	.	.	85*	.	-42	.
CC(C)COc1ccc(C(=O)Nc2ccc(NC(=O)c3ccco3)c(Cl)c2)cc1	10	-1	.	4	60*	-11	10	.
O=C(NCCn1ccc2ccccc21)c1cccc([N+](=O)[O-])c1	1	17	7	10	13	-10	.	.
Cc1ccc(-n2nnnc2SC(C(=O)c2c[nH]c3ccccc23)c2ccccc2)cc1 (stereo not drawn)	1	3	86*	33	60*	32	65*	56*
COc1ccc(Oc2ccc(/C=C/C(=O)c3ccc(O)cc3)cc2[N+](=O)[O-])cc1	10	-7	94*	-11	98*	4	33	.
COc1cc(OC)c2c(-c3ccccc3)cc(=O)oc2c1C(CCN1CCCC1)c1ccc2c(c1)OCO2 (stereo not drawn)	3	-18	15	10	81*	32	14	.
Cc1cc(O)c(C(C)C)cc1N=Nc1ccccc1C(=O)O	-1	49	26	4	3	10	.	.
COc1ccc(C2CC(c3cccs3)=NN2C(=O)CSC2=NCCS2)cc1 (stereo not drawn)	-2	10	19	?	54*	16	14	.
Cc1nc2c3cc(F)ccc3n(Cc3ccccc3F)c2s1	-2	36	55	11	59*	-54	45*	78*
CCOC(=O)C1=C(c2ccccc2)NC(=O)NC1c1ccsc1 (stereo not drawn)	-1	21	-12	2	-27	-21	.	.
COc1cc2ncnc(Nc3ccc4c(c3)OCO4)c2cc1OC	23	-4	42	-8	15	24	.	.
